Assay results taken from ChEMBL document CHEMBL1777724, “Discovery, design and synthesis of the first reported potent and selective sphingosine-1-phosphate 4 (S1P4) receptor antagonists” (Bioorg Med Chem Lett, 2011).
pIC50: −log10 of the molar value. Active and inactive are the calls of the source. The rule behind the calls is not given here.

How the values were obtained:
[1] = biological target: T1, Sphingosine 1-phosphate receptor 4 (Homo sapiens) (UniProt O95977); assay: Antagonist activity at S1P4 receptor in human U2OS cells expressing EDG6-linked GAL4-VP16 transcription factor via TEV protease site/beta-arrestin/TEV protease fusion protein and beta-lactamase reporter gene assessed as beta-lactamase expression up to 25 uM by FRET assay; assay type: functional, cell-based
T1 sequence (whole entry): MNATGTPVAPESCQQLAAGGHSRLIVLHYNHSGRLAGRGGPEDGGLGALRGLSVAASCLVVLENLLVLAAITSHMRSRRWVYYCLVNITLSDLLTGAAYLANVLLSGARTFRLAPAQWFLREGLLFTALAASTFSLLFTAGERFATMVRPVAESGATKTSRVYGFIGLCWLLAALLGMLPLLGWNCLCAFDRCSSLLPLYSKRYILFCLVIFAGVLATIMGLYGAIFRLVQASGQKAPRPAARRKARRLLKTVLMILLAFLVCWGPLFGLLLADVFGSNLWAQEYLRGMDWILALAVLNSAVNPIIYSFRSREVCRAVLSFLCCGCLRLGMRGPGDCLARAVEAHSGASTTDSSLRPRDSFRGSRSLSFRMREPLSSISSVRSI
How it was run: (§1)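 Cells co-express a beta-arrestin/TEV protease fusion protein and a beta-lactamase reporter gene under a UAS response element. Reporter expression was read as FRET of a cleavable, fluorogenic, cell-permeable beta-lactamase substrate. Compounds were tested at concentrations up to 25 μM. IC50 values are the mean of n = 3 determinations.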

[2] = biological target: T2, Sphingosine 1-phosphate receptor 2 (Homo sapiens, UniProt O95136); assay: Inhibition of S1P2 receptor
[3] = biological target: T3, Sphingosine 1-phosphate receptor 1 (Homo sapiens, UniProt P21453); assay: Inhibition of S1P1 receptor
[4] = biological target: T4, Sphingosine 1-phosphate receptor 5 (Homo sapiens, UniProt Q9H228); assay: Inhibition of S1P5 receptor
[5] = biological target: T2, Sphingosine 1-phosphate receptor 2; assay: Inhibition of S1P2 receptor at 25 uM
How it was run: (§2)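 Selectivity counter-screen reported as percentage of inhibition at a single 25 μM concentration, given as the mean of n = 3 determinations.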

[6] = biological target: T5, Sphingosine 1-phosphate receptor 4 (Homo sapiens, UniProt O95977); assay: Antagonist activity at S1P4 receptor in human U2OS cells expressing EDG6-linked GAL4-VP16 transcription factor via TEV protease site/beta-arrestin/TEV protease fusion protein and beta-lactamase reporter gene assessed as beta-lactamase expression by FRET assay; assay type: functional, cell-based; how it was run: as §1
T5 sequence (O95977 whole entry): T1 sequence (whole entry)

[7] = biological target: Sphingosine 1-phosphate receptor 3 (Homo sapiens, UniProt Q99500); assay: Inhibition of S1P3 receptor at 25 uM; how it was run: as §2
[8] = biological target: T3, Sphingosine 1-phosphate receptor 1; assay: Inhibition of S1P1 receptor at 25 uM; how it was run: as §2
[9] = biological target: T4, Sphingosine 1-phosphate receptor 5; assay: Inhibition of S1P5 receptor at 25 uM; how it was run: as §2

T2 sequence (O95136 whole entry): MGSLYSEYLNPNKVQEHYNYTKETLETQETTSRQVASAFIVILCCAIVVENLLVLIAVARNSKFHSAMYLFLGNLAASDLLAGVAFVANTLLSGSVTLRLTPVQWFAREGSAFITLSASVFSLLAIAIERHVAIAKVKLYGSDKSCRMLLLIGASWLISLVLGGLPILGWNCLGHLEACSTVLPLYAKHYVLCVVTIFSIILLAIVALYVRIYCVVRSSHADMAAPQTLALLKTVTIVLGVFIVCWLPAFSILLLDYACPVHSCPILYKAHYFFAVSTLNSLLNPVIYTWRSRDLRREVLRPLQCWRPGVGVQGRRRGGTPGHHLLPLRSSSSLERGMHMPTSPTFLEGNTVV
Chain of Sphingosine 1-phosphate receptor 3 (Q99500 whole entry): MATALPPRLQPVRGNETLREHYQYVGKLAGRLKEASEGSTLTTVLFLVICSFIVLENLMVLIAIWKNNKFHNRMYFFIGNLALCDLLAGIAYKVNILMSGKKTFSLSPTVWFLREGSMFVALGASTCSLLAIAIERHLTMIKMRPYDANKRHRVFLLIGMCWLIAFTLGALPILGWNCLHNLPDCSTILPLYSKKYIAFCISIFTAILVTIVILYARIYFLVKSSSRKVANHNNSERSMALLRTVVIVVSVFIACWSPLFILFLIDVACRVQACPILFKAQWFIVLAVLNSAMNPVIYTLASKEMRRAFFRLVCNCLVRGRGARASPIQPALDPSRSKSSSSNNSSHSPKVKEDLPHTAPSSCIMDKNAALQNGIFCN
T4 sequence (Q9H228 whole entry): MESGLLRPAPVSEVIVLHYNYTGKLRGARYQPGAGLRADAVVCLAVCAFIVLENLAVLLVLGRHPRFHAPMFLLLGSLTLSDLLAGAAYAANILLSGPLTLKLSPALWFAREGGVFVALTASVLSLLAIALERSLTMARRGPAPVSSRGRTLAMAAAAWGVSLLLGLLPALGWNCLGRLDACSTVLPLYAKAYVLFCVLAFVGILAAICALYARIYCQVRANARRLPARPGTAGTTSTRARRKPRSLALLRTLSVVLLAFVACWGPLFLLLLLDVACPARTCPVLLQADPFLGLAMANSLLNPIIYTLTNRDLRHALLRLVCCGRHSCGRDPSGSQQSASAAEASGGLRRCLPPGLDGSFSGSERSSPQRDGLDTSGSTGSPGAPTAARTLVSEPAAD
T3 sequence (P21453 whole entry): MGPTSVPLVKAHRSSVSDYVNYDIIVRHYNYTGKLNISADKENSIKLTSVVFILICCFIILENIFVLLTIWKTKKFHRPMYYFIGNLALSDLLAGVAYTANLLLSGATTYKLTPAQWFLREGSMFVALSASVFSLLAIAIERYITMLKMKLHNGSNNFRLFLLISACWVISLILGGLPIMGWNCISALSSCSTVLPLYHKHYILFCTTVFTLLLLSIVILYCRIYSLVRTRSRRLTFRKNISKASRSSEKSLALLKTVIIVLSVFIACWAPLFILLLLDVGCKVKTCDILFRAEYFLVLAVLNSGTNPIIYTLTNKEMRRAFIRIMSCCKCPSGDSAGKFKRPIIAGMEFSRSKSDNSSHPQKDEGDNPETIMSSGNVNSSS

`Cc1cccc(C)c1N(C)C(=O)c1ccc(-c2cc(O)ccc2O)o1` was tested, and the inhibition [1] was “inactive”.

Work on `Cc1cc(O)cc(C)c1NC(=O)c1ccc(-c2cc(Cl)ccc2Cl)o1` yielded a pIC50 [2] of 5.55, a pIC50 [3] of 5.28 and a pIC50 [4] of 5.52. For the same compound, the inhibition [5] was 90% and the pIC50 [6] was 7.24.

In the case of `CCc1cccc(C)c1NC(=O)c1ccc(-c2cc(Cl)ccc2Cl)o1`, the inhibition [7] was 55%, the inhibition [8] was “inactive” and the inhibition [5] was 50%. The pIC50 [6] was 7.39 and the inhibition [9] was 50%.

`Cc1ccsc1-c1ccc(C(=O)Nc2c(C)cc(O)cc2C)o1` gave an inhibition [7] of 10%, an inhibition [8] of 75% and an inhibition [5] of 80%. For the same compound, the pIC50 [6] was 7.34 and the inhibition [9] was “inactive”.

With `Cc1cc(CO)cc(C)c1NC(=O)c1ccc(-c2cc(Cl)ccc2Cl)o1` the inhibition [7] was 60%, the pIC50 [2] was 5.52 and the inhibition [8] was 45%. For the same compound, the inhibition [5] was 85%, the pIC50 [6] was 7.68 and the inhibition [9] was 40%.

With `COc1ccc(C)c(NC(=O)c2ccc(-c3cc(Cl)ccc3Cl)o2)c1` the pIC50 [6] was 6.03.

With `CCc1cccc(CC)c1NC(=O)c1ccc(-c2cc(Cl)ccc2Cl)o1` the inhibition [7] was “inactive”, the inhibition [8] was “inactive” and the inhibition [5] was “inactive”. The pIC50 [6] was 7.05 and the inhibition [9] was “inactive”.

`CC(C)c1cccc(C(C)C)c1NC(=O)c1ccc(-c2cc(Cl)ccc2Cl)o1` showed a pIC50 [6] of 6.98.

Work on `Cc1cccc(C)c1NC(=O)c1ccc(-c2cccs2)o1` yielded a pIC50 [6] of 6.93.

Work on `Cc1cccc(Cl)c1NC(=O)c1ccc(-c2cc(Cl)ccc2Cl)o1` yielded a pIC50 [6] of 6.77.

For `Cc1ccc(C)c(-c2ccc(C(=O)Nc3c(C)cccc3C)o2)c1`, the pIC50 [6] was 7.19.

Work on `O=C(Nc1c(F)cccc1F)c1ccc(-c2cc(Cl)ccc2Cl)o1` yielded a pIC50 [6] of 5.19.

Work on `Cc1cccc(C)c1N(C)C(=O)c1ccc(-c2ccccc2Cl)o1` yielded a pIC50 [6] of 6.57.

For `CC(=O)NCc1cc(C)c(NC(=O)c2ccc(-c3cc(Cl)ccc3Cl)o2)c(C)c1`, the pIC50 [6] was 7.03.

In the case of `Cc1cc(C)c(NC(=O)c2ccc(-c3cc(Cl)ccc3Cl)o2)c(C)c1`, the pIC50 [6] was 7.20.

For `Cc1cccc(C)c1NC(=O)c1ccc(-c2cccc(Cl)c2)o1`, the pIC50 [6] was 6.30.

Work on `COc1cccc(OC)c1NC(=O)c1ccc(-c2cc(Cl)ccc2Cl)o1` yielded a pIC50 [6] of 6.38.

Compound `COc1ccc(NC(=O)c2ccc(-c3cc(Cl)ccc3Cl)o2)c(C)c1` has a pIC50 [6] of 6.23.

Work on `Cc1cccc(C)c1NC(=O)c1ccc(-c2cc(F)ccc2F)o1` yielded a pIC50 [6] of 6.51.

Compound `Cc1cccc(C)c1N(C)C(=O)c1ccc(-c2ccco2)o1` has a pIC50 [6] of 6.89.

`Cc1cc(OCC(N)=O)cc(C)c1NC(=O)c1ccc(-c2cc(Cl)ccc2Cl)o1` was tested, and the pIC50 [6] was 7.28.

For `COc1ccc(OC)c(-c2ccc(C(=O)N(C)c3c(C)cccc3C)o2)c1`, the pIC50 [6] was 6.29.

`Cc1cccc(C)c1NC(=O)c1ccc(-c2cc(C(F)(F)F)ccc2C(F)(F)F)o1` was tested, and the inhibition [1] was “inactive”.

For `Cc1cccc(C)c1NC(=O)c1ccc(-c2ccc(Cl)s2)o1`, the pIC50 [6] was 6.29.

With `O=C(c1ccc(-c2cc(Cl)ccc2Cl)o1)N1CCc2ccccc21` the inhibition [1] was “inactive”.

With `Cc1ccc(S(C)(=O)=O)c(C)c1NC(=O)c1ccc(-c2cc(Cl)ccc2Cl)o1` the pIC50 [6] was 6.52.

Compound `Cc1cc(CN(C)C)cc(C)c1NC(=O)c1ccc(-c2cc(Cl)ccc2Cl)o1` has a pIC50 [6] of 6.46.

For `Cc1cscc1-c1ccc(C(=O)Nc2c(C)cccc2C)o1`, the pIC50 [6] was 6.54.

Work on `COc1cccc(C)c1NC(=O)c1ccc(-c2cc(Cl)ccc2Cl)o1` yielded a pIC50 [6] of 6.79.

`Cc1ccsc1-c1ccc(C(=O)Nc2c(C)cccc2C)o1` showed an inhibition [7] of 20%, a pIC50 [2] of 5.59 and an inhibition [8] of 95%. The pIC50 [6] was 7.03 and the inhibition [9] was 40%.

`Cc1cccc(C)c1NC(=O)c1ccc(-c2ccc(Cl)cc2Cl)o1` was tested, and the pIC50 [6] was 5.70.

With `Cc1cccc(C)c1NC(=O)c1ccc(-c2ccccc2)o1` the pIC50 [6] was 6.24.

With `Cc1cccc(C)c1NC(=O)c1ccc(-c2cc(Cl)ccc2Cl)o1` the pIC50 [4] was 4.85 and the pIC50 [6] was 7.11.

With `Cc1ccc2ccccc2c1NC(=O)c1ccc(-c2cc(Cl)ccc2Cl)o1` the pIC50 [6] was 6.60.

`Cc1cc(C)c(N(C)C(=O)c2ccc(-c3cc(Cl)ccc3Cl)o2)c(C)c1` gave a pIC50 [6] of 5.09.

In the case of `COc1cc(C)c(NC(=O)c2ccc(-c3cc(Cl)ccc3Cl)o2)c(C)c1`, the inhibition [7] was 30%, the pIC50 [2] was 5.55 and the inhibition [8] was 20%. It also gave an inhibition [5] of 70%, a pIC50 [6] of 7.10 and an inhibition [9] of 40%.

`Cc1ccc(C)c(NC(=O)c2ccc(-c3cc(Cl)ccc3Cl)o2)c1` showed a pIC50 [6] of 6.78.

In the case of `CC(=O)OCc1cc(C)c(NC(=O)c2ccc(-c3cc(Cl)ccc3Cl)o2)c(C)c1`, the pIC50 [6] was 7.47.

Work on `Cc1cc(CN)cc(C)c1NC(=O)c1ccc(-c2cc(Cl)ccc2Cl)o1` yielded an inhibition [7] of 95%, a pIC50 [2] of 5.41 and a pIC50 [3] of 5.19. For the same compound, the pIC50 [4] was 5.26, the inhibition [5] was 90% and the pIC50 [6] was 7.60. For the same compound, the inhibition [9] was 90%.

With `Cc1cccc(C)c1NC(=O)c1ccc(-c2c(C)cccc2C)o1` the inhibition [1] was “inactive”.

In the case of `Cc1ccsc1-c1ccc(C(=O)Nc2c(C)cc(CO)cc2C)o1`, the inhibition [7] was “inactive”, the inhibition [8] was 80% and the inhibition [5] was 90%. The pIC50 [6] was 7.47 and the inhibition [9] was “inactive”.

In the case of `Cc1cc(OCCO)cc(C)c1NC(=O)c1ccc(-c2cc(Cl)ccc2Cl)o1`, the inhibition [7] was 70%, the pIC50 [2] was 5.62 and the inhibition [8] was 35%. The inhibition [5] was 90%, the pIC50 [6] was 7.36 and the inhibition [9] was 60%.

`Cc1cccc(CO)c1NC(=O)c1ccc(-c2cc(Cl)ccc2Cl)o1` showed a pIC50 [6] of 6.24.

`Cc1cc(-c2ccccc2)cc(C)c1NC(=O)c1ccc(-c2cc(Cl)ccc2Cl)o1` was tested, and the pIC50 [6] was 6.94.

`Cc1cccc(C)c1NC(=O)c1ccc(-c2ccsc2)o1` showed a pIC50 [6] of 6.35.
